Experimental data: ChEMBL document CHEMBL4513216, “Probing the Open Global Health Chemical Diversity Library for Multistage-Active Starting Points for Next-Generation Antimalarials” (ACS Infect Dis, 2020)

Test: Toxicity liver stage against HepG2, at 10uM
Type: cell-based
Set-up: test concentration 10 uM, cell line HepG2-A16-CD81EGFP
Conditions: human, HepG2-A16-CD81EGFP cells; read-out: INHIBITION
Summary of the method: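 Uninfected HepG2-A16-CD81EGFP cells, 3 × 10^3 per well, 1536-well, plated on prespotted compound at 10 μM final, parasite-free screening media added to match infected plates; puromycin 10 μM positive, DMSO 0.5% negative; run in parallel with 48 h PbLuc assay at 37 °C, 5% CO2; viability by CellTiter-Glo luminescence, normalized to controls.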

Point of comparison: `Fc1ccc2c(c1)C(NCc1nnc3n1CCCCC3)CCCO2` (stereo not given), cytotoxicity at 10 µM -9.52%. Against it:
- NS(=O)(=O)c1cccnc1NCc1ccco1 — higher, -8.21%
- Cc1cccc(CNC[C@H]2Cn3ccnc3CO2)n1 — higher, 3.15%
- Fc1ccc(-c2noc([C@@H]3Cc4nc[nH]c4CN3)n2)cc1 — higher, -5.9%
- Cc1n[nH]c2c1C(c1ccc3c(c1)OCCO3)SCC(=O)N2 (stereo not given) — higher, -0.37%
- Cc1cccc(-n2ncc3c(=O)n(CCN4CCCCC4)cnc32)c1C — higher, -6.57%
- Cc1ccc(-c2csc3c(=O)[nH]c(N4CCCC(C(N)=O)C4)nc23)cc1 (stereo not given) — higher, -3.09%
- CCOCC(=O)NCCn1ccc(-c2ccccn2)n1 — higher, 11.4%
- CCc1cnc(N2C[C@H]3CN(Cc4ccc(OC)cc4)C(=O)[C@H]3C2)nc1 — higher, 11.6%
- Cc1cc(CN2C[C@@H]3CN(Cc4ccsc4)CCO[C@@H]3C2)no1 — lower, -139%
- COCCN1CCC2(CC1)CC(CC(N)=O)c1ccc(F)cc12 (stereo not given) — higher, 8.98%
- O=C(c1cnccn1)N1CCCC2(CCCN2Cc2cccnc2)C1 (stereo not given) — higher, -1.01%
- COc1cc(CO)c(OC)c2c1OCO2 — higher, -2.93%
- CC(C)c1nnc2ccc(N3CCC(C(=O)O)CC3)nn12 — higher, -1.92%
- COc1ccc(NC(=O)N2CCCC2c2ccco2)cc1OC (stereo not given) — higher, -7.07%
- CS(=O)(=O)N1CCCC12CCCN(S(=O)(=O)c1cc(F)cc(F)c1)C2 (stereo not given) — higher, 10.9%
- CCc1ncnc2c1CCN(C(=O)N1CCCC1)CC2 — higher, 5.46%
- Cc1nc([C@@H]2C[C@@H]3CCN(C(=O)c4ccnnc4)C[C@H]3O2)sc1C — higher, 2.68%
- CCCn1nccc1C(=O)Nc1nc(C)c(C)s1 — higher, -6.19%
- Cc1ccc(CNC(=O)c2cc(NC(=O)C3CC3)n(C)n2)o1 — higher, 4.82%
- CCn1ccc(NC(=O)c2cc(C)on2)n1 — higher, -2.23%
- O=C(c1cc(-c2ccco2)cs1)N1CCOCC1 — higher, 4.81%
- CCn1nc(C)c2nc(C(C)C)nc(NCCCO)c21 — higher, 6.48%
- CN(C)S(=O)(=O)N1CCC(c2ccncn2)CC1 — lower, -20.5%
- O=C(O)c1ccccc1CN1CCC(c2ccnc3ccnn23)CC1 — lower, -37.8%
- CC(C)c1cc(O)nc(C2CCCN2C(=O)C2CC2)n1 (stereo not given) — lower, -25.1%
- Cc1c(C2CCCN(C(=O)c3ccn(C)n3)C2)n2c(nc1=O)CCC2 (stereo not given) — higher, 0.862%
- CC(=O)Nc1nc(C2CCN(C(=O)c3ccncc3)CC2)cs1 — higher, -9.44%
- COC(=O)CN1CCC(C(F)(F)F)CC1 — higher, 8.12%
- CCCS(=O)(=O)NC(=O)c1ccc(-n2nc(C)cc2C)cc1 — higher, 1.36%
- O=C(NC1=NCCS1)C1CSCN1C(=O)C1CCCC1 (stereo not given) — higher, 6.8%
- CC(C)Cc1nc(CN2CCC(N3CCN(C)C3=O)CC2)no1 — higher, 14%
- CN(C)c1ccc(C(=O)Nc2cnn(Cc3ccccn3)c2)cc1 — higher, -8.36%
- CS(=O)(=O)CCNC(=O)N1CC2(CCCC2)c2ccccc21 — higher, 0.883%
- COc1ccc(Cl)cc1CCNC(=O)NCc1cnn(C)c1C — higher, 3.87%
- O=C(CNC(=O)c1cc(Cl)ccn1)Nc1nccs1 — higher, -1.87%
- CCc1nccn1CC1CCCN1S(=O)(=O)N1CCCOCC1 (stereo not given) — lower, -11.5%
- CCC(CC)NC(=O)c1nc2n(n1)-c1ccccc1S(=O)(=O)N2 — higher, 8.3%
- Clc1cccnc1N1CCC(NCc2cccc3cn[nH]c23)C1 (stereo not given) — higher, 13.7%
- O=C(Nc1cnn(Cc2ccc(Cl)cc2)c1)N[C@@H]1C=C[C@H](CO)C1 — higher, -2.96%
- CCc1nnc(SC2CCCN(c3cccc(F)c3)C2=O)n1C (stereo not given) — higher, 7.17%
- CC(C)(C)OC(=O)NCC1CCCCN1Cc1ccccn1 (stereo not given) — higher, -3.59%
- Cc1cc(CN2CCN(C(=O)CCc3cccs3)CC2)on1 — higher, -5%
- Cc1nc(C)n(CC2CCCCN2Cc2nnc(-c3ccco3)o2)n1 (stereo not given) — lower, -10.2%
- COCc1ccccc1NC(=O)NCc1ccc(OCC2CC2)nc1 — higher, 3.88%
- Cn1ccc2c(C(=O)N3CCN(C(=O)C4CCCC4)CC3)cccc21 — higher, -0.53%
- CC(C)(C(=O)NCC(=O)NCc1ccccc1)c1ccccc1F — higher, 4.63%
- O=C(NC1CCCN(c2ccccc2F)C1)c1ccon1 (stereo not given) — higher, -6.43%
- CC(NS(=O)(=O)CCc1ccccn1)c1ccccc1Br (stereo not given) — higher, -4.74%
- O=C1CN(C(=O)C2CCOCC2)CCN1Cc1ccc(Cl)cc1 — lower, -146%
- CCNC(=O)CN(Cc1ccoc1)C1CCCCC1 — higher, 7.59%
- CCOCCN1CCN(CC(O)c2ccc(OC)cc2)CC1 (stereo not given) — higher, -2.28%
- COc1c(C)cnc(CN2CCCC2c2noc(C)n2)c1C (stereo not given) — higher, -3.75%
- Cc1nsc(NCc2ccc(S(=O)(=O)N(C)C(C)C)cc2)n1 — higher, 16.2%
- CCCn1ccc2cc(NC(=O)CC3CCCO3)ccc21 (stereo not given) — higher, -3.45%
- CCN(CC1CCCO1)S(=O)(=O)N1CCCCCC1 (stereo not given) — higher, -1%
- Cc1nc(C2CCCN2C(=O)CCCOc2cccc(F)c2)no1 (stereo not given) — higher, 5.09%
- FC(F)(F)COCCN1CCCC(c2noc(C3CC3)n2)C1 (stereo not given) — higher, 3.3%
- CS(=O)(=O)NCCNC(=O)C1(c2cccc(Cl)c2)CC1 — higher, 5.63%
- CS(=O)(=O)NCC1CCCN(C(=O)Nc2cccnc2N2CCCC2)C1 (stereo not given) — higher, 3.85%
- CC(C)NC(=O)Nc1ccc(CS(=O)(=O)C(C)(C)C)cc1 — higher, -1.97%
- CC(=O)N1CCO[C@@H]2CN(S(=O)(=O)c3ccc(C)cc3)CC[C@@H]2C1 — higher, 8.28%
- CNC(=O)[C@H]1C[C@@H]2CCN(Cc3ccc4c(c3)OCO4)C[C@@H]2O1 — higher, 5.79%
- Cc1cn2c(=O)c(-c3ccnc(NC4CCOCC4)n3)cnc2s1 — higher, -5.5%
- O=C(O)[C@@H]1CN(C(=O)CSCC2CC2)C[C@H]1c1ccncc1 — lower, -17.6%
- COc1ccc(OCc2cc(C(=O)N3CCCCO3)n[nH]2)c(Cl)c1 — higher, 8.15%
- CCc1ccc(CN2CCC(c3ccccc3C(=O)O)C2)nc1 (stereo not given) — higher, 1.69%
- Cc1cncc(C(=O)N2CCNCC2C(=O)NCc2ccncc2)c1 (stereo not given) — higher, -4%
- CCC(=O)N1CCCC(C(=O)NCc2noc(Cc3ccccc3)n2)C1 (stereo not given) — higher, -1.15%
- COc1ccccc1-n1nc(CC(C)C)nc1Cc1nnc(N)s1 — higher, 6.17%
- CC(C)=CCN1CCN(S(=O)(=O)c2cn(C)cn2)[C@H]2CS(=O)(=O)C[C@H]21 — higher, 0.634%
- O=C(c1ccc(O)cn1)N1CCOC(Cc2cccc(C(F)(F)F)c2)C1 (stereo not given) — higher, 5.08%
- COCC(=O)N1CCCN(Cc2cc(C(C)C)no2)CC1 — higher, 5.97%
- Cc1nc(CC(=O)N2CCC3(CC2)CC(=O)N(CC2CCCO2)C3)cs1 (stereo not given) — higher, -7.85%
- COc1cc(C)c(C2CC(=O)NCc3nc4sccn4c32)cc1C (stereo not given) — higher, -2.19%
- CC(c1nccs1)N(C)Cc1ccc(CCC(C)(C)O)cc1 (stereo not given) — higher, 2.55%
- Oc1ccc(-c2c(-c3ccccc3)ncn2C[C@H]2CCCN2)cc1 — higher, 17.5%
- Cc1cc(C)n(CC(C)Nc2nc(C)nc3c2CCNC3)n1 (stereo not given) — higher, 2.51%
- Cc1nc(C(C)C)cc(N2CCC3(CCC(=O)N(CC4CC4)C3)CC2)n1 — higher, -2.99%
- COCCN(Cc1sccc1C)C(=O)C1CCN(C(C)C)CC1 — higher, -2.72%
- N#Cc1cccc(C(=O)N2CCCC(C(=O)CCc3ccccc3)C2)c1 (stereo not given) — higher, 0.488%
- CS(=O)(=O)NCCC1CN(Cc2ccccc2F)CCO1 (stereo not given) — higher, -7.31%
- COc1nccc(N2CC[C@H](CO)[C@@H](O)C2)c1C#N — lower, -141%
- COc1ccc2c(c1)OCC(C(=O)NCc1ncc3c(n1)CCC3)C2 (stereo not given) — higher, 2.15%
- Cc1nccc(CNC(=O)CCc2c(C)nc3cc(O)nn3c2C)n1 — higher, -1.56%
- Cc1ccc(CC(=O)N2CCCC(n3ccnc3C(C)C)C2)cn1 (stereo not given) — higher, -5.11%
- CCc1nc(C2CCCN2C(=O)CCc2nc(C3CC3)no2)no1 (stereo not given) — higher, -2.66%
- CN(Cc1ccccc1)CC(O)Cn1cnc2cc(F)ccc2c1=O (stereo not given) — higher, -5.28%
- CN(C)c1cc(C(=O)N2CCN(c3cc(C#N)ccn3)CC2)ccn1 — higher, -9.27%
- CN(Cc1ccccc1)C(=O)CN1CCOC(Cn2cncn2)C1 (stereo not given) — higher, -3.66%
- Cc1cnc(CN(C)C2CCN(CCCc3ccccc3)C2)o1 (stereo not given) — higher, -4.02%
- Cc1noc(C)c1CN(C)C(=O)c1ccc(C(F)(F)F)nc1 — lower, -10%
- Cc1nc(C2CCCN2CC(=O)Nc2cc(C(C)(C)C)nn2C)no1 (stereo not given) — lower, -10.9%
- CC(C)(C)C(=O)NCCc1ccn(-c2ccccc2)n1 — higher, 1.76%
- Cn1cncc1CN1CCc2nc3sccc3c(=O)n2CC1 — higher, -3.75%
- COc1ccccc1CN1C[C@@H]2COC[C@]2(COc2cccnc2)C1 — higher, 6.24%
- CO[C@H]1CCN(S(=O)(=O)c2cn(C)cn2)[C@H]1Cc1ccccc1 — higher, 6.19%
- O=C(NC1COC2(CCN(Cc3ccccn3)CC2)C1)c1ccccn1 (stereo not given) — higher, -4.74%
- Fc1cccc(N2CCCC3(CN(Cc4ccccn4)CCO3)C2)c1 (stereo not given) — higher, 2.29%
- Cn1cc(CN2CCCC23CCN(C(=O)c2ccccc2)CC3)cn1 — higher, 0.613%
- CC(=O)N1CCC2(CC1)COCCN2CCN(C)C — higher, -7.98%
- CC1c2ncc(CNC(=O)C3CC3)n2CCN1Cc1cnn(C)c1 (stereo not given) — lower, -20.2%
- O=C1CCCN1Cc1nnc2n1CCCN(Cc1ccco1)C2 — higher, 3.24%
- CC1c2ncc(Cn3cccn3)n2CCN1Cc1cccnc1 (stereo not given) — higher, 6.49%
- CC(C)NC(=O)[C@H]1C[C@@H]2[C@@H](C1)OCCN2Cc1cccs1 — higher, 10.3%
- Cc1ccc(C(=O)N2CCC3(CC2)COC(COc2ccccn2)C3)o1 (stereo not given) — higher, -0.954%
- CN(C)C(=O)CN1CC[C@H]2[C@H]1CCN2c1ncccn1 — higher, 8.28%
- COC(=O)Cn1c(=O)[nH]c2cn(-c3cccc(C)c3)c(=O)n21 — higher, 5.42%
- Cn1cccc1C(=O)N1C[C@@H]2CC[C@H]1CN(Cc1cscn1)C2 — higher, 2.9%
- CCn1cc(-n2cc3nc(N)[nH]cc-3c2=O)cn1 — higher, 3.15%
